Test results published in ChEMBL document CHEMBL2439995, “Synthesis and Evaluation of Quinazolone Derivatives as a New Class of c-KIT G-Quadruplex Binding Ligands” (ACS Med Chem Lett, 2013).
Calls of active or inactive are those of the source. No cut-off for these calls is given here.

Key:
[1] = Binding affinity to duplex DNA (unknown origin) up to 20 uM by surface plasmon resonance method
Outline: (§1)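 SPR binding to immobilized c-KIT1 G-quadruplex or duplex DNA, ligand injected at various concentrations, up to 20 µM. KD obtained by global fitting of the kinetic data to a 1:1 Langmuir binding model.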

[2] = Binding affinity to biotinylated c-KIT1 G-quadruplex DNA (unknown origin) by surface plasmon resonance method; outline: as §1
[3] = Binding affinity to F-c-KIT1-T G-quadruplex DNA (unknown origin) assessed as change in melting temperature at 5 uM by FRET assay
MCF7 [4] = assay: Binding affinity to full length wild type c-KIT2 G-quadruplex DNA isolated from human MCF7 cells at 2.5 uM after 48 hrs by dual luciferase reporter gene assay; assay type: cell-based
Outline: (§2)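 MCF-7 cells transiently transfected with a luciferase plasmid carrying the full-length wild-type c-KIT promoter or its mutant, plus pRL-TK. Cells treated 48 h with compound at 2.5 µM or a range of concentrations. Firefly signal normalized to pRL-TK, expressed relative to untreated cells (100%). Triplicates, three independent experiments, standard error.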

MCF7 [5] = assay: Binding affinity to full length wild type c-KIT1 G-quadruplex DNA isolated from human MCF7 cells at 2.5 uM after 48 hrs by dual luciferase reporter gene assay; assay type: cell-based; outline: as §2
[6] = Binding affinity to F-c-KIT2-T G-quadruplex DNA (unknown origin) assessed as change in melting temperature at 5 uM by FRET assay
[7] = Binding affinity to F10T duplex DNA (unknown origin) assessed as change in melting temperature at 5 uM by FRET assay
MCF7 [8] = assay: Binding affinity to c-KIT2 mutant G-quadruplex DNA isolated from human MCF7 cells at 2.5 uM after 48 hrs by dual luciferase reporter gene assay; assay type: cell-based; outline: as §2
HGC-27 [9] = assay: Cytotoxicity against HGC27 cells assessed as cell viability after 48 hrs by MTT assay; assay type: functional, cell-based; details: Homo sapiens, HGC-27, 48 h
MCF7 [10] = assay: Binding affinity to c-KIT1 mutant G-quadruplex DNA isolated from human MCF7 cells at 2.5 uM after 48 hrs by dual luciferase reporter gene assay; assay type: cell-based; outline: as §2
MCF7 [11] = assay: Binding affinity to full length wild type c-KIT1 G-quadruplex DNA isolated from human MCF7 cells at 5 uM after 48 hrs by dual luciferase reporter gene assay relative to control; assay type: cell-based; outline: as §2
MCF7 [12] = assay: Binding affinity to c-KIT1 mutant G-quadruplex DNA isolated from human MCF7 cells at 5 uM after 48 hrs by dual luciferase reporter gene assay relative to control; assay type: cell-based; outline: as §2
MCF7 [13] = assay: Binding affinity to full length wild type c-KIT1 G-quadruplex DNA isolated from human MCF7 cells after 48 hrs by dual luciferase reporter gene assay; assay type: cell-based; outline: as §2
[14] = Binding affinity to c-KIT2 G-quadruplex DNA (unknown origin) at 25 uM by CD spectrophotometric analysis
Outline: (§3)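 Circular dichroism spectra of 5 µM c-KIT1 or c-KIT2 oligonucleotide in 10 mM Tris–HCl, pH 7.2, 100 mM KCl, recorded with and without 25 µM ligand. Bands near 263 nm (positive) and 240 nm (negative) monitored.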

[15] = Binding affinity to c-KIT1 G-quadruplex DNA (unknown origin) at 25 uM by CD spectrophotometric analysis; outline: as §3
MCF7 [16] = assay: Binding affinity to c-KIT2 mutant G-quadruplex DNA isolated from human MCF7 cells at 5 uM after 48 hrs by dual luciferase reporter gene assay relative to control; assay type: cell-based; outline: as §2
MCF7 [17] = assay: Binding affinity to full length wild type c-KIT2 G-quadruplex DNA isolated from human MCF7 cells after 48 hrs by dual luciferase reporter gene assay; assay type: cell-based; outline: as §2
HGC-27 [18] = assay: Downregulation of c-KIT mRNA expression in HGC27 cells at 2.5 uM after 24 hrs by RT-PCR analysis relative to control; assay type: functional, Homo sapiens
Outline: (§4)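 HGC-27 gastric carcinoma cells treated 24 h at final 1.25, 2.5 or 5 µM. c-KIT mRNA quantified by RT-PCR against β-actin, relative to control.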

HGC-27 [19] = assay: Downregulation of c-KIT mRNA expression in HGC27 cells at 1.25 uM after 24 hrs by RT-PCR analysis relative to control; assay type: functional, Homo sapiens; outline: as §4
HGC-27 [20] = assay: Downregulation of c-KIT mRNA expression in HGC27 cells at 5 uM after 24 hrs by RT-PCR analysis relative to control; assay type: functional, Homo sapiens; outline: as §4
MCF7 [21] = assay: Binding affinity to full length wild type c-KIT2 G-quadruplex DNA isolated from human MCF7 cells at 5 uM after 48 hrs by dual luciferase reporter gene assay relative to control; assay type: cell-based; outline: as §2
HGC-27 [22] = assay: Downregulation of c-KIT mRNA expression in HGC27 cells after 24 hrs by RT-PCR analysis relative to control; assay type: functional, cell-based; details: Homo sapiens; outline: as §4

CN1CCN(c2cc3nc(/C=C/c4ccc(NC(=O)CN5CCCC5)cc4)n(-c4ccccc4)c(=O)c3cc2F)CC1
Activity [1]: inactive | Kd [2]: 0.784 µM | ΔTm [3]: 6.4 °C | inhibition (MCF7 [4]): Active | inhibition (MCF7 [5]): Active | ΔTm [6]: 9.4 °C | ΔTm [7]: 0 °C | inhibition (MCF7 [8]): inactive | IC50 (HGC-27 [9]): 2.3 µM | inhibition (MCF7 [10]): inactive

CCN(CC)CC(=O)Nc1ccc(/C=C/c2nc3cc(N4CCN(C)CC4)c(F)cc3c(=O)n2-c2ccccc2)cc1
ΔTm [3]: 5.5 °C | inhibition (MCF7 [4]): Active | inhibition (MCF7 [5]): Active | ΔTm [6]: 7.8 °C | ΔTm [7]: 0 °C | inhibition (MCF7 [8]): inactive | IC50 (HGC-27 [9]): 18.4 µM | inhibition (MCF7 [10]): inactive

CN1CCN(c2cc3nc(/C=C/c4ccc(NC(=O)CN5CCCCC5)cc4)n(-c4ccccc4)c(=O)c3cc2F)CC1
ΔTm [3]: 4.2 °C | inhibition (MCF7 [4]): Active | inhibition (MCF7 [5]): Active | ΔTm [6]: 7.5 °C | ΔTm [7]: 0.1 °C | inhibition (MCF7 [8]): inactive | IC50 (HGC-27 [9]): 1.3 µM | inhibition (MCF7 [10]): inactive

CN(C)CCNC(=O)c1ccc(/C=C/c2nc3cc(N4CCN(C)CC4)c(F)cc3c(=O)n2-c2ccccc2)cc1
Activity [1]: inactive | Kd [2]: 1.16 µM | ΔTm [3]: 15.1 °C | inhibition (MCF7 [4]): Active | inhibition (MCF7 [5]): Active | ΔTm [6]: 15.9 °C | ΔTm [7]: 0.5 °C | inhibition (MCF7 [8]): inactive | IC50 (HGC-27 [9]): 21.2 µM | inhibition (MCF7 [10]): inactive

Cc1ccc(NC(=O)c2ccc(CN3CCN(C)CC3)cc2)cc1Nc1nccc(-c2cccnc2)n1 [IMATINIB]
IC50 (HGC-27 [9]): 3.8 µM

CN1CCN(c2cc3nc(/C=C/c4ccc(C(=O)NCCCN5CCCC5)cc4)n(-c4ccccc4)c(=O)c3cc2F)CC1
Activity [1]: inactive | Kd [2]: 1.99 µM | ΔTm [3]: 15.9 °C | inhibition (MCF7 [4]): Active | inhibition (MCF7 [5]): Active | ΔTm [6]: 16.8 °C | ΔTm [7]: 0.4 °C | inhibition (MCF7 [8]): inactive | IC50 (HGC-27 [9]): 12.3 µM | inhibition (MCF7 [10]): inactive

CN1CCN(c2cc3nc(/C=C/c4ccc(NC(=O)CCN5CCCCC5)cc4)n(-c4ccccc4)c(=O)c3cc2F)CC1
Activity [1]: inactive | Kd [2]: 0.916 µM | ΔTm [3]: 10.7 °C | inhibition (MCF7 [4]): Active | inhibition (MCF7 [5]): Active | ΔTm [6]: 12.6 °C | ΔTm [7]: 0 °C | inhibition (MCF7 [8]): inactive | IC50 (HGC-27 [9]): 8.2 µM | inhibition (MCF7 [10]): inactive

CN1CCN(c2cc3nc(/C=C/c4ccc(NC(=O)CCN5CCCC5)cc4)n(-c4ccccc4)c(=O)c3cc2F)CC1
Activity [1]: inactive | Kd [2]: 1.88 µM | ΔTm [3]: 11.3 °C | inhibition (MCF7 [4]): Active | inhibition (MCF7 [5]): Active | ΔTm [6]: 12.4 °C | ΔTm [7]: 0 °C | inhibition (MCF7 [8]): inactive | IC50 (HGC-27 [9]): 13.4 µM | inhibition (MCF7 [10]): inactive

CCN(CC)CCNC(=O)c1ccc(/C=C/c2nc3cc(N4CCN(C)CC4)c(F)cc3c(=O)n2-c2ccccc2)cc1
inhibition (MCF7 [11]): 37% | inhibition (MCF7 [12]): 20% | Activity [1]: inactive | inhibition (MCF7 [13]): Dose-dependent effect | Kd [2]: 1.37 µM | Activity [14]: Active | ΔTm [3]: 13.4 °C | inhibition (MCF7 [4]): Active | Activity [15]: Active | inhibition (MCF7 [5]): Active | ΔTm [6]: 14.3 °C | ΔTm [7]: 0.4 °C | inhibition (MCF7 [16]): 20% | inhibition (MCF7 [8]): inactive | inhibition (MCF7 [17]): Dose-dependent effect | Activity (HGC-27 [18]): 10.4% | Activity (HGC-27 [19]): 5.7% | IC50 (HGC-27 [9]): 8.6 µM | inhibition (MCF7 [10]): inactive | Activity (HGC-27 [20]): 35.7% | inhibition (MCF7 [21]): 37% | Activity (HGC-27 [22]): Dose-dependent effect

CN1CCN(c2cc3nc(/C=C/c4ccc(C(=O)NCCN5CCCC5)cc4)n(-c4ccccc4)c(=O)c3cc2F)CC1
Activity [1]: inactive | Kd [2]: 15.7 µM | ΔTm [3]: 12.3 °C | inhibition (MCF7 [4]): Active | inhibition (MCF7 [5]): Active | ΔTm [6]: 13.4 °C | ΔTm [7]: 0.4 °C | inhibition (MCF7 [8]): inactive | IC50 (HGC-27 [9]): 17.2 µM | inhibition (MCF7 [10]): inactive

CCN(CC)CCC(=O)Nc1ccc(/C=C/c2nc3cc(N4CCN(C)CC4)c(F)cc3c(=O)n2-c2ccccc2)cc1
inhibition (MCF7 [11]): 45% | inhibition (MCF7 [12]): 22% | Activity [1]: inactive | inhibition (MCF7 [13]): Dose-dependent effect | Kd [2]: 0.612 µM | Activity [14]: Active | ΔTm [3]: 11.1 °C | inhibition (MCF7 [4]): Active | Activity [15]: Active | inhibition (MCF7 [5]): Active | ΔTm [6]: 13.6 °C | ΔTm [7]: 0 °C | inhibition (MCF7 [16]): 22% | inhibition (MCF7 [8]): inactive | inhibition (MCF7 [17]): Dose-dependent effect | Activity (HGC-27 [18]): 22.8% | Activity (HGC-27 [19]): 4.9% | IC50 (HGC-27 [9]): 6.8 µM | inhibition (MCF7 [10]): inactive | Activity (HGC-27 [20]): 52.5% | inhibition (MCF7 [21]): 45% | Activity (HGC-27 [22]): Dose-dependent effect
